In ChEMBL document CHEMBL3227951, “Alkylating nucleosides 1. Synthesis and cytostatic activity of N-glycosyl(halomethyl)-1,2,3-triazoles. A new type of alkylating agent” (J Med Chem, 1979) one finds EC50, Activity and T/C data, which are given here for 19 compounds.

The subject of data set [1] is HeLa. In words: In vitro cytostatic activity against human HeLa cells assessed as cell growth after 72 hrs by colorimetric method. The class given is functional. As to conditions: read-out: ED50 (the source's name). The method in brief: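 HeLa cells at 10⁵ cells/mL in Eagle's minimal medium with 10% fetal calf serum, Leighton tubes, 37 °C. Compound added 2-3 h after attachment, suspended in sterile saline with 0.05% Tween 80 (10% of final volume). Incubated 72 h at 37 °C. Growth measured as cell protein by the Oyama-Eagle colorimetric method. 6-Mercaptopurine was the positive control. ED50 in μg/mL.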

Data set [2] deals with Mus musculus. The data set is described as follows: In vivo cytostatic activity against mouse Ehrlich carcinoma ascites allografted in ip dosed ICR swiss mouse assessed as median survival time administered qd for 9 days beginning 24 hrs after tumor implantation. The class given is functional, organism-based. The method in brief:
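Female ICR Swiss mice (19-22 g) carrying Ehrlich ascites carcinoma, following NCI protocols 1100/1200. Compound suspended in 0.9% NaCl with 0.5% Tween 80 and given ip at 0.4 mL, once daily for 9 days starting 24 h after implantation. Groups of 6 treated and 30 control mice. 5-Fluorouracil at 20 mg/kg was the positive control. T/C = median survival of treated over control, ×100.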

Data set [3] can be described thus: In vivo cytostatic activity against mouse Ehrlich carcinoma ascites allografted in ICR swiss mouse assessed as median survival time at 75 mg/kg, ip administered qd for 9 days beginning 24 hrs after tumor implantation relative to control. To be noted: route intraperitoneal. The class given is functional. The method in brief: (§1)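 Female ICR Swiss mice (19-22 g) bearing Ehrlich ascites carcinoma, per NCI protocols 1100/1200; compound suspended in 0.9% NaCl with 0.5% Tween 80, given ip at 0.4 mL once daily for 9 days from 24 h post-implant. Groups of 6 treated vs 30 controls; 5-fluorouracil 20 mg/kg/injection as positive control. T/C = treated/control median survival time as percentage.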

Data set [4] deals with P388. The data set is described as follows: In vivo cytostatic activity against mouse P388 cells allografted in mouse assessed as increase in host life span at 50 mg/kg. The format is functional.
Data set [5] relates to Mus musculus. The data set is described as follows: Toxicity in ICR swiss mouse allografted with mouse Ehrlich carcinoma ascites assessed as change in body weight at 75 mg/kg, ip administered qd for 9 days beginning 24 hrs after tumor implantation. As to conditions: in vivo. Also on record: dose 75 mg/kg, route intraperitoneal. The format is organism-based. The method in brief: (§2)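 Female ICR Swiss mice (19-22 g) carrying Ehrlich ascites carcinoma. Compound suspended in 0.9% NaCl with 0.5% Tween 80 and given ip at 0.4 mL, once daily for 9 days starting 24 h after implantation. Groups of 6 treated and 30 control mice. Read-out is the weight difference in grams between treated and control animals.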

A short description of data set [6]: In vivo cytostatic activity against mouse Ehrlich carcinoma ascites allografted in ICR swiss mouse assessed as median survival time at 100 mg/kg, ip administered qd for 9 days beginning 24 hrs after tumor implantation relative to control. To be noted: route intraperitoneal. The class given is functional. The method in brief:
as §1

Data set [7] concerns Mus musculus. The data set is described as follows: Toxicity in ICR swiss mouse allografted with mouse Ehrlich carcinoma ascites assessed as change in body weight at 100 mg/kg, ip administered qd for 9 days beginning 24 hrs after tumor implantation. The class given is organism-based. Also on record: dose 100 mg/kg, route intraperitoneal. To be noted: in vivo. The procedure, abridged:
as §2

Each structure is given as a SMILES string. Values after ≈ are worked out from the molar mass of the structure shown. Active and inactive are the calls of the source. No cut-off for these calls is given here.

As to `CC(=O)OC[C@H]1O[C@@H](n2nnc(CBr)c2CBr)[C@H](OC(C)=O)[C@@H](OC(C)=O)[C@@H]1OC(C)=O`, the EC50 in data set [1] was 3 µg/mL (≈ 5.13 µM). The result in data set [2] was inactive.

On to `CC(=O)N[C@@H]1[C@@H](OC(C)=O)[C@H](OC(C)=O)[C@@H](COC(C)=O)O[C@H]1n1nnc(CO)c1CO`, for which, in data set [1], the EC50 was over 100 µg/mL.

Consider `CC(=O)OC[C@H]1O[C@@H](n2cc(CCl)nn2)[C@H](OC(C)=O)[C@@H](OC(C)=O)[C@@H]1OC(C)=O`, for which, in data set [1], the EC50 came out at 37 µg/mL (≈ 82.6 µM).

As to `CC(=O)N[C@@H]1[C@@H](OC(C)=O)[C@H](OC(C)=O)[C@@H](COC(C)=O)O[C@H]1n1nncc1CO`, in data set [1], the EC50 was over 100 µg/mL.

In the case of `CC(=O)N[C@@H]1[C@@H](OC(C)=O)[C@H](OC(C)=O)[C@@H](COC(C)=O)O[C@H]1n1cc(CO)nn1`, the EC50 in data set [1] is over 100 µg/mL.

In the case of `Sc1ncnc2nc[nH]c12` [MERCAPTOPURINE ANHYDROUS], the EC50 in data set [1] stood at 0.1 µg/mL (≈ 0.657 µM).

As to `ICc1cn(Cc2ccccc2)nn1`, the EC50 in data set [1] is 2 µg/mL (≈ 6.69 µM). Moreover, the result in data set [2] was inactive.

Take `CC(=O)OC[C@H]1O[C@@H](n2cc(CBr)nn2)[C@H](OC(C)=O)[C@@H](OC(C)=O)[C@@H]1OC(C)=O`: the EC50 in data set [1] was 3.5 µg/mL (≈ 7.11 µM). For the same compound, the results for the T/C in data set [3] and in data set [4] were 145% and 163%, respectively. Further, in data set [2], the result was Active. The Activity in data set [5] is -0.5 g.

For the compound `FCc1cn(Cc2ccccc2)nn1`, in data set [1], the EC50 was over 100 µg/mL.

In the case of `CC(=O)OC[C@H]1O[C@@H](n2nncc2CBr)[C@H](OC(C)=O)[C@@H](OC(C)=O)[C@@H]1OC(C)=O`, in data set [1], the EC50 amounted to 4 µg/mL (≈ 8.13 µM). The result in data set [2] was inactive.

As to `ClCc1cn(Cc2ccccc2)nn1`, the EC50 in data set [1] amounted to 18 µg/mL (≈ 86.7 µM).

For the compound `CC(=O)OC[C@H]1O[C@@H](n2nncc2CCl)[C@H](OC(C)=O)[C@@H](OC(C)=O)[C@@H]1OC(C)=O`, the EC50 in data set [1] is 25 µg/mL (≈ 55.8 µM).

Consider `CC(=O)OC[C@H]1O[C@@H](n2nnc(CCl)c2CCl)[C@H](OC(C)=O)[C@@H](OC(C)=O)[C@@H]1OC(C)=O`, for which the EC50 in data set [1] stood at 6 µg/mL (≈ 12.1 µM).

As to `CC(=O)N[C@@H]1[C@@H](OC(C)=O)[C@H](OC(C)=O)[C@@H](COC(C)=O)O[C@H]1n1cc(CCl)nn1`, the EC50 in data set [1] was 20 µg/mL (≈ 44.8 µM).

Turning to `CC(=O)N[C@@H]1[C@@H](OC(C)=O)[C@H](OC(C)=O)[C@@H](COC(C)=O)O[C@H]1n1cc(CBr)nn1`, the EC50 in data set [1] came to 20 µg/mL (≈ 40.7 µM).

Take `CC(=O)OC[C@H]1O[C@@H](n2cc(CI)nn2)[C@H](OC(C)=O)[C@@H](OC(C)=O)[C@@H]1OC(C)=O`: the EC50 in data set [1] turned out to be 2 µg/mL (≈ 3.71 µM). Also, the T/C in data set [6] amounted to 195%. Also, in data set [2], the outcome was Active. Further, the Activity in data set [7] is on record as -1.1 g.

Consider `CC(=O)N[C@@H]1[C@@H](OC(C)=O)[C@H](OC(C)=O)[C@@H](COC(C)=O)O[C@H]1n1nncc1CCl`, for which the EC50 in data set [1] came out at 25 µg/mL (≈ 55.9 µM).

Turning to `BrCc1cn(Cc2ccccc2)nn1`, the EC50 in data set [1] turned out to be 2 µg/mL (≈ 7.93 µM). The outcome in data set [2] was inactive.

Take `CC(=O)OC[C@H]1O[C@@H](n2nnc(CO)c2CO)[C@H](OC(C)=O)[C@@H](OC(C)=O)[C@@H]1OC(C)=O`: the EC50 in data set [1] was over 100 µg/mL.
